# Paper PMC6710528 (British Journal of Clinical Pharmacology, 2019)
# “Also recorded” adds a separate entry of the source. Like-named read-outs stand apart in the source and are kept apart here.
# Assays:
# [1] = Plasma concentrations of ketoconazole and fluconazole to confirm steady state; assay type: in vivo, human (healthy subjects); details: 200 mg twice daily
# Outline: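 Inhibitors were given orally for 8 days (moderate inhibitor: 200 mg twice daily) before the test compound. Blood was drawn before the morning dose on Days 6–8. On Day 8 it was also drawn at 2 and 12 h post-dose for the strong inhibitor, and at 3 and 12 h for the moderate inhibitor. Plasma levels were measured by validated LC–MS/MS and reported as mean ± standard deviation.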
# [2] = assay type: in vivo, human (healthy subjects); details: for Increase in T1/2: quizartinib coadministered with ketoconazole; for Tmax / AUC(0-inf) / AUC(0-t) / half-life / Cmax: human, plasma, oral; for AUC(0-inf): AUCinf; for AUC(0-inf) / AUC(0-t) / Cmax: geometric LS mean (SE); for AUC(0-t): AUClast; for half-life: Mean T1/2 (CV%); for Geometric mean CL/F (%CV): quizartinib
# [3] = C-QTc model, phase 2 data; ref data on file, Daiichi Sankyo, Inc; cited from earlier work
# [4] = Safety: adverse event evaluation; assay type: in vivo, human (healthy subjects)
# Outline: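 Healthy males and females aged 18–55 years were randomised 1:1:1 to strong inhibitor + test compound, moderate inhibitor + test compound, or test compound alone. A single oral 30 mg dose was given on Day 8. The safety population was everyone who received the test compound or ≥1 inhibitor dose. Assessments included physical exams, vital signs, 12‑lead ECG, haematology, chemistry and urinalysis. AEs were graded for severity, relation to study drugs and clinical significance through Day 29.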
# [5] = 12-lead electrocardiograms: QTcF interval by ICH E14 category; assay type: in vivo, human (healthy subjects); details: single 30-mg dose alone or with ketoconazole or fluconazole
# [6] = ref data on file, Daiichi Sankyo, Inc; cited from earlier work
# [7] = AC886 in plasma, (Ketoconazole + Quizartinib)/(Quizartinib)
# [8] = 30 mg, quizartinib in plasma, single 30-mg dose of quizartinib alone
# [9] = 200 mg, quizartinib in plasma, single 30-mg dose with fluconazole 200 mg twice daily
# [10] = 200 mg, quizartinib in plasma, single 30-mg dose with ketoconazole 200 mg twice daily
# [11] = with fluconazole coadministration
# [12] = with ketoconazole coadministration vs quizartinib alone
smiles,measurement,setting,value
CC(=O)N1CCN(c2ccc(OCC3COC(Cn4ccnc4)(c4ccc(Cl)cc4Cl)O3)cc2)CC1 (stereo not drawn) [ketoconazole],Mean (± standard deviation) plasma concentration,[1]; predose on Day 6,1.5 ± 0.8 µg/mL
same,Mean (± standard deviation) plasma concentration,[1]; predose on Day 7,1.4 ± 0.7 µg/mL
same,Mean (± standard deviation) plasma concentration,[1]; predose on Day 8,1.4 ± 0.8 µg/mL
CC(C)(CO)c1cc(NC(=O)Nc2ccc(-c3cn4c(n3)sc3cc(OCCN5CCOCC5)ccc34)cc2)no1 [AC886],"AUCinf, ratio of geometric LS mean (90% CI)",[2]; [7],85%
same,"AUClast, ratio of geometric LS mean (90% CI)",[2]; [7],67%
same,"Cmax, ratio of geometric LS mean (90% CI)",[2]; [7],40%
same,"Median Tmax (min, max)","[2]; AC886 in plasma, single 30-mg dose of quizartinib alone",5.1 h
same,"Median Tmax (min, max)","[2]; AC886 in plasma, single 30-mg quizartinib dose with fluconazole",5.0 h
same,"Median Tmax (min, max)","[2]; AC886 in plasma, single 30-mg quizartinib dose with ketoconazole",48.0 h
same,Ratio of geometric LS means of Cmax of AC886 to Cmax of quizartinib,[2]; fluconazole + quizartinib arm,0.12
same,Ratio of geometric LS means of Cmax of AC886 to Cmax of quizartinib,[2]; ketoconazole + quizartinib arm,0.04
same,Ratio of geometric LS means of Cmax of AC886 to Cmax of quizartinib,[2]; quizartinib arm,0.13
same,Increase in T1/2,[2],96%
same,"Effect on QTcF, fold lower than quizartinib",[3],10 fold
OC(Cn1cncn1)(Cn1cncn1)c1ccc(F)cc1F [fluconazole],Mean (± standard deviation) plasma concentration,[1]; predose on Day 6,13.2 ± 4.1 µg/mL
same,Mean (± standard deviation) plasma concentration,[1]; predose on Day 7,13.8 ± 3.8 µg/mL
same,Mean (± standard deviation) plasma concentration,[1]; predose on Day 8,14.5 ± 3.7 µg/mL
CC(C)(C)c1cc(NC(=O)Nc2ccc(-c3cn4c(n3)sc3cc(OCCN5CCOCC5)ccc34)cc2)no1 [quizartinib],Increase in quizartinib exposure,[2]; coadministration with moderate CYP3A inhibitor fluconazole,≤ 20%
same,Tmax,[2]; 30 mg,4 h
same,AUC(0-inf),[2]; [8],9630 ng·h/mL
same,AUC(0-t),[2]; [8],9100 ng·h/mL
same,half-life,[2]; [8],4.08 days
same,Tmax,[2]; 200 mg,4 h
same,AUC(0-inf),[2]; [9],11500 ng·h/mL
same,AUC(0-inf),[2]; [10],18700 ng·h/mL
same,AUC(0-t),[2]; [9],10900 ng·h/mL
same,AUC(0-t),[2]; [10],17000 ng·h/mL
same,Cmax,[2]; [9],116 ng/mL
same,Cmax,[2]; [10],121 ng/mL
same,half-life,[2]; [9],4.67 days
same,half-life,[2]; [10],6.04 days
same,Decrease in CL/F,[2]; ketoconazole coadministered with quizartinib,50%
same,Increase in T1/2,[2],46%
same,"Median Tmax (min, max)","[2]; quizartinib in plasma, single 30-mg dose with fluconazole 200 mg twice daily","4.0 (2.0, 5.0) [n = 28] h"
same,Mean T1/2 (CV%),"[2]; quizartinib in plasma, single 30-mg dose with ketoconazole 200 mg twice daily",149 (23.0) [n = 28] h
same,Geometric mean CL/F (%CV),[2]; single 30-mg dose of quizartinib alone,2.75 (35.9) [n = 29] L/h
same,Geometric mean CL/F (%CV),[2]; single 30-mg dose with fluconazole 200 mg twice daily,2.29 (34.3) [n = 28] L/h
same,Geometric mean CL/F (%CV),[2]; single 30-mg dose with ketoconazole 200 mg twice daily,1.42 (26.1) [n = 28] L/h
same,Change in CL/F,[2]; [11],~17%
same,Change in mean T1/2,[2]; [11],~ 10%
same,Increase in geometric LS mean AUCinf,[2]; [11],20%
same,Increase in geometric LS mean AUClast,[2]; [11],20%
same,Increase in geometric LS mean Cmax,[2]; [11],11%
same,Increase in geometric LS mean AUCinf,[2]; [12],94%
same,Increase in geometric LS mean AUClast,[2]; [12],86%
same,Increase in geometric LS mean Cmax,[2]; [12],17%
same,Serious adverse events,[4]; all treatment arms,no serious adverse events or deaths occurred; also recorded: no serious AEs observed
same,Subjects who experienced at least 1 AE,[4]; fluconazole + quizartinib arm,14 (45.2%) subjects (%)
same,Subjects with AEs considered possibly related to quizartinib,[4]; fluconazole + quizartinib arm,1 subjects
same,Subjects with AEs considered possibly related to quizartinib,[4]; ketoconazole + quizartinib arm,1 subjects
same,Subjects who experienced quizartinib-related adverse events,[4]; overall,5.4%
same,Subjects with AEs considered possibly related to quizartinib,[4]; overall (n = 93),5 (5.4%) subjects (%)
same,Subjects who experienced at least 1 AE,[4]; quizartinib + ketoconazole arm,9 (29.0%) subjects (%)
same,Subjects who experienced at least 1 AE,[4]; quizartinib arm,13 (41.9%) subjects (%)
same,Subjects with AEs considered possibly related to quizartinib,[4]; quizartinib arm,3 subjects
same,"Vital signs and changes to QTcF, haematology or clinical chemistry",[5],No significant abnormalities in vital signs or changes to QTcF
same,Median effective half-life,[6],73 h
